Laboratory results: ChEMBL document CHEMBL3414548, “Luotonin-A based quinazolinones cause apoptosis and senescence via HDAC inhibition and activation of tumor suppressor proteins in HeLa cells” (Eur J Med Chem, 2015)

tested on: K562; test: Cytotoxicity against human K562 cells after 72 hrs by MTT assay; assay type: functional, cell-based; details: K562, 72 h
In short: (§1)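 Cells were seeded at 1×10⁴ per well and preincubated 18 h at 37 °C, 5% CO₂. They were then exposed to 1–256 μM for 72 h with DMSO ≤0.25%. MTT was added for 2 h and formazan was solubilized in extraction buffer before reading OD at 570 nm. IC50 is mean ± SD of three independent experiments. HEK is the normal-cell line; cancer lines were grown in DMEM with 10% serum.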

Structure (SMILES)	IC50 [µM]
CCCc1cn(Cc2ccccc2-n2c(C)nc3cc(OC)c(OC)cc3c2=O)nn1	22.4
COc1ccc(-c2cn(Cc3ccccc3-n3c(C)nc4ccccc4c3=O)nn2)cc1	22.4
CCCCCC(O)c1cn(Cc2ccccc2-n2c(C)nc3cc(OC)c(OC)cc3c2=O)nn1 (centres undefined)	22.9
COc1cc2nc(C)n(-c3ccccc3Cn3nnc4ncccc43)c(=O)c2cc1OC	19.7
COc1cc2nc(C)n(-c3ccccc3Cn3cc(-c4cc5ccccc5c5ccccc45)nn3)c(=O)c2cc1OC	25.6
COc1cc2nc(C)n(-c3ccccc3Cn3cc(-c4cccc(C)c4)nn3)c(=O)c2cc1OC	31.5
COc1cc2nc(C)n(-c3ccccc3Cn3ccnn3)c(=O)c2cc1OC	28.8
Cc1nc2ccccc2c(=O)n1-c1ccccc1Cn1ccnn1	22.4
COc1cc2nc(C)n(-c3ccccc3Cn3cc(-c4cccnc4)nn3)c(=O)c2cc1OC	20
COc1cc2nc(C)n(-c3ccccc3Cn3cc(-c4ccc(-c5ccccc5)cc4)nn3)c(=O)c2cc1OC	22.4
COc1cc2nc(C)n(-c3ccccc3Cn3cc(CCO)nn3)c(=O)c2cc1OC	26.6
COc1cccc(-c2cn(Cc3ccccc3-n3c(C)nc4cc(OC)c(OC)cc4c3=O)nn2)c1	22.4

tested on: HeLa; test: Cytotoxicity against human HeLa cells after 72 hrs by MTT assay; assay type: functional, cell-based; details: not given; in short: as §1

Structure (SMILES)	IC50 [µM]
CCCc1cn(Cc2ccccc2-n2c(C)nc3cc(OC)c(OC)cc3c2=O)nn1	13.2
COc1ccc(-c2cn(Cc3ccccc3-n3c(C)nc4ccccc4c3=O)nn2)cc1	12.8
CCCCCC(O)c1cn(Cc2ccccc2-n2c(C)nc3cc(OC)c(OC)cc3c2=O)nn1 (centres undefined)	16
COc1cc2nc(C)n(-c3ccccc3Cn3nnc4ncccc43)c(=O)c2cc1OC	11.9
COc1cc2nc(C)n(-c3ccccc3Cn3cc(-c4cc5ccccc5c5ccccc45)nn3)c(=O)c2cc1OC	12.8
COc1cc2nc(C)n(-c3ccccc3Cn3cc(-c4cccc(C)c4)nn3)c(=O)c2cc1OC	14.4
COc1cc2nc(C)n(-c3ccccc3Cn3ccnn3)c(=O)c2cc1OC	12.6
Cc1nc2ccccc2c(=O)n1-c1ccccc1Cn1ccnn1	16.4
COc1cc2nc(C)n(-c3ccccc3Cn3cc(-c4cccnc4)nn3)c(=O)c2cc1OC	13.2
COc1cc2nc(C)n(-c3ccccc3Cn3cc(-c4ccc(-c5ccccc5)cc4)nn3)c(=O)c2cc1OC	14.2
COc1cc2nc(C)n(-c3ccccc3Cn3cc(CCO)nn3)c(=O)c2cc1OC	16
COc1cccc(-c2cn(Cc3ccccc3-n3c(C)nc4cc(OC)c(OC)cc4c3=O)nn2)c1	11.9

tested on: not listed separately; test: Cytotoxicity against HEK cells after 72 hrs by MTT assay; assay type: cell-based; details: Homo sapiens, HEK293, 72 h; in short: as §1

Structure (SMILES)	IC50 [µM]
CCCc1cn(Cc2ccccc2-n2c(C)nc3cc(OC)c(OC)cc3c2=O)nn1	74
COc1ccc(-c2cn(Cc3ccccc3-n3c(C)nc4ccccc4c3=O)nn2)cc1	116
CCCCCC(O)c1cn(Cc2ccccc2-n2c(C)nc3cc(OC)c(OC)cc3c2=O)nn1 (centres undefined)	48
COc1cc2nc(C)n(-c3ccccc3Cn3nnc4ncccc43)c(=O)c2cc1OC	79
COc1cc2nc(C)n(-c3ccccc3Cn3cc(-c4cc5ccccc5c5ccccc45)nn3)c(=O)c2cc1OC	89
COc1cc2nc(C)n(-c3ccccc3Cn3cc(-c4cccc(C)c4)nn3)c(=O)c2cc1OC	56
COc1cc2nc(C)n(-c3ccccc3Cn3ccnn3)c(=O)c2cc1OC	98
Cc1nc2ccccc2c(=O)n1-c1ccccc1Cn1ccnn1	76
COc1cc2nc(C)n(-c3ccccc3Cn3cc(-c4cccnc4)nn3)c(=O)c2cc1OC	54
COc1cc2nc(C)n(-c3ccccc3Cn3cc(-c4ccc(-c5ccccc5)cc4)nn3)c(=O)c2cc1OC	71
COc1cc2nc(C)n(-c3ccccc3Cn3cc(CCO)nn3)c(=O)c2cc1OC	124
COc1cccc(-c2cn(Cc3ccccc3-n3c(C)nc4cc(OC)c(OC)cc4c3=O)nn2)c1	51

tested on: HEK293; test: Selectivity index, ratio of IC50 for HEK cells to IC50 for human K562 cells; assay type: functional; details: not given
In short: (§2)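 Selectivity index is IC50 in normal HEK cells divided by IC50 in the cancer cell line.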

Structure (SMILES)	Ratio IC50
CCCc1cn(Cc2ccccc2-n2c(C)nc3cc(OC)c(OC)cc3c2=O)nn1	3.3
COc1ccc(-c2cn(Cc3ccccc3-n3c(C)nc4ccccc4c3=O)nn2)cc1	5.17
CCCCCC(O)c1cn(Cc2ccccc2-n2c(C)nc3cc(OC)c(OC)cc3c2=O)nn1 (centres undefined)	2.09
COc1cc2nc(C)n(-c3ccccc3Cn3nnc4ncccc43)c(=O)c2cc1OC	4.01
COc1cc2nc(C)n(-c3ccccc3Cn3cc(-c4cc5ccccc5c5ccccc45)nn3)c(=O)c2cc1OC	3.47
COc1cc2nc(C)n(-c3ccccc3Cn3cc(-c4cccc(C)c4)nn3)c(=O)c2cc1OC	1.77
COc1cc2nc(C)n(-c3ccccc3Cn3ccnn3)c(=O)c2cc1OC	3.4
Cc1nc2ccccc2c(=O)n1-c1ccccc1Cn1ccnn1	3.39
COc1cc2nc(C)n(-c3ccccc3Cn3cc(-c4cccnc4)nn3)c(=O)c2cc1OC	2.7
COc1cc2nc(C)n(-c3ccccc3Cn3cc(-c4ccc(-c5ccccc5)cc4)nn3)c(=O)c2cc1OC	3.16
COc1cc2nc(C)n(-c3ccccc3Cn3cc(CCO)nn3)c(=O)c2cc1OC	4.66
COc1cccc(-c2cn(Cc3ccccc3-n3c(C)nc4cc(OC)c(OC)cc4c3=O)nn2)c1	2.27

tested on: HeLa; test: Selectivity index, ratio of IC50 for HEK cells to IC50 for human HeLa cells; assay type: functional; details: not given; in short: as §2

Structure (SMILES)	Ratio IC50
CCCc1cn(Cc2ccccc2-n2c(C)nc3cc(OC)c(OC)cc3c2=O)nn1	5.58
COc1ccc(-c2cn(Cc3ccccc3-n3c(C)nc4ccccc4c3=O)nn2)cc1	9.06
CCCCCC(O)c1cn(Cc2ccccc2-n2c(C)nc3cc(OC)c(OC)cc3c2=O)nn1 (centres undefined)	3
COc1cc2nc(C)n(-c3ccccc3Cn3nnc4ncccc43)c(=O)c2cc1OC	6.64
COc1cc2nc(C)n(-c3ccccc3Cn3cc(-c4cc5ccccc5c5ccccc45)nn3)c(=O)c2cc1OC	6.95
COc1cc2nc(C)n(-c3ccccc3Cn3cc(-c4cccc(C)c4)nn3)c(=O)c2cc1OC	3.88
COc1cc2nc(C)n(-c3ccccc3Cn3ccnn3)c(=O)c2cc1OC	7.77
Cc1nc2ccccc2c(=O)n1-c1ccccc1Cn1ccnn1	4.62
COc1cc2nc(C)n(-c3ccccc3Cn3cc(-c4cccnc4)nn3)c(=O)c2cc1OC	4.07
COc1cc2nc(C)n(-c3ccccc3Cn3cc(-c4ccc(-c5ccccc5)cc4)nn3)c(=O)c2cc1OC	5.01
COc1cc2nc(C)n(-c3ccccc3Cn3cc(CCO)nn3)c(=O)c2cc1OC	7.75
COc1cccc(-c2cn(Cc3ccccc3-n3c(C)nc4cc(OC)c(OC)cc4c3=O)nn2)c1	4.29

tested on: HEK293; test: Selectivity index, ratio of IC50 for HEK cells to IC50 for human MCF7 cells; assay type: functional; details: not given; in short: as §2

Structure (SMILES)	Ratio IC50
CCCc1cn(Cc2ccccc2-n2c(C)nc3cc(OC)c(OC)cc3c2=O)nn1	5.13
COc1ccc(-c2cn(Cc3ccccc3-n3c(C)nc4ccccc4c3=O)nn2)cc1	8.05
CCCCCC(O)c1cn(Cc2ccccc2-n2c(C)nc3cc(OC)c(OC)cc3c2=O)nn1 (centres undefined)	2.68
COc1cc2nc(C)n(-c3ccccc3Cn3nnc4ncccc43)c(=O)c2cc1OC	4.25
COc1cc2nc(C)n(-c3ccccc3Cn3cc(-c4cc5ccccc5c5ccccc45)nn3)c(=O)c2cc1OC	6.72
COc1cc2nc(C)n(-c3ccccc3Cn3cc(-c4cccc(C)c4)nn3)c(=O)c2cc1OC	3.1
COc1cc2nc(C)n(-c3ccccc3Cn3ccnn3)c(=O)c2cc1OC	4.13
Cc1nc2ccccc2c(=O)n1-c1ccccc1Cn1ccnn1	4.97
COc1cc2nc(C)n(-c3ccccc3Cn3cc(-c4cccnc4)nn3)c(=O)c2cc1OC	5.3
COc1cc2nc(C)n(-c3ccccc3Cn3cc(-c4ccc(-c5ccccc5)cc4)nn3)c(=O)c2cc1OC	6.78
COc1cc2nc(C)n(-c3ccccc3Cn3cc(CCO)nn3)c(=O)c2cc1OC	8.85
COc1cccc(-c2cn(Cc3ccccc3-n3c(C)nc4cc(OC)c(OC)cc4c3=O)nn2)c1	3.37

tested on: MCF7; test: Cytotoxicity against human MCF7 cells after 72 hrs by MTT assay; assay type: functional, cell-based; details: MCF7, 72 h; in short: as §1

Structure (SMILES)	IC50 [µM]
CCCc1cn(Cc2ccccc2-n2c(C)nc3cc(OC)c(OC)cc3c2=O)nn1	14.4
COc1ccc(-c2cn(Cc3ccccc3-n3c(C)nc4ccccc4c3=O)nn2)cc1	14.4
CCCCCC(O)c1cn(Cc2ccccc2-n2c(C)nc3cc(OC)c(OC)cc3c2=O)nn1 (centres undefined)	17.9
COc1cc2nc(C)n(-c3ccccc3Cn3nnc4ncccc43)c(=O)c2cc1OC	18.6
COc1cc2nc(C)n(-c3ccccc3Cn3cc(-c4cc5ccccc5c5ccccc45)nn3)c(=O)c2cc1OC	13.2
COc1cc2nc(C)n(-c3ccccc3Cn3cc(-c4cccc(C)c4)nn3)c(=O)c2cc1OC	18
COc1cc2nc(C)n(-c3ccccc3Cn3ccnn3)c(=O)c2cc1OC	23.7
Cc1nc2ccccc2c(=O)n1-c1ccccc1Cn1ccnn1	15.3
COc1cc2nc(C)n(-c3ccccc3Cn3cc(-c4cccnc4)nn3)c(=O)c2cc1OC	10.2
COc1cc2nc(C)n(-c3ccccc3Cn3cc(-c4ccc(-c5ccccc5)cc4)nn3)c(=O)c2cc1OC	10.5
COc1cc2nc(C)n(-c3ccccc3Cn3cc(CCO)nn3)c(=O)c2cc1OC	14
COc1cccc(-c2cn(Cc3ccccc3-n3c(C)nc4cc(OC)c(OC)cc4c3=O)nn2)c1	15.1
